According to ChEMBL document CHEMBL4138145, “Cyclic Cystine-Bridged Peptides from the Marine Sponge Clathria basilana Induce Apoptosis in Tumor Cells and Depolarize the Bacterial Cytoplasmic Membrane” (J Nat Prod, 2017):
pIC50: −log10 of the molar value. Calls of active or inactive are those of the source. Where a SMILES comes first, the peptide text is derived from it. Bridges are numbered along the chain shown (N, C = ends). The star is where a group is joined. X1 = CC(C)[C@H](C)C(=O)*; X2 = C(=C\c1ccccc1)/N*

Assays:
[1] = tested on: Mycobacterium tuberculosis; experiment: Antimicrobial activity against Mycobacterium tuberculosis H37Rv up to 100 uM after 5 days by resazurin dye based assay; format: functional, organism-based
Method in brief: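 M. tuberculosis H37Rv was grown aerobically at 37 °C in Middlebrook 7H9 with ADS enrichment, 0.5% glycerol and 0.05% tyloxapol, then precultured to log phase (OD600 0.5−1). Cells were seeded at 1 × 10^5 per well on 2-fold dilutions over 100−0.78 μM and held 5 days at 37 °C. Resazurin was added for 16 h at ambient temperature, then cells were formalin-fixed and fluorescence read (ex 540, em 590 nm). Growth is relative to rifampicin (0%) and DMSO (100%).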

A2780 = experiment: Cytotoxicity against human A2780 cells assessed as reduction in cell viability after 72 hrs by MTT assay; format: functional, cell-based; conditions: A2780, 72 h
Method in brief: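 A2780 ovarian carcinoma cells were grown in RPMI-1640 with 10% FBS, penicillin and streptomycin, about 9000 cells/well, preincubated overnight. Increasing compound concentrations were applied for 72 h, then MTT was added. Absorbance read at 544 nm minus the 690 nm reference.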

Ramos [2] = experiment: Cytotoxicity against human Ramos cells assessed as reduction in cell viability after 24 hrs by MTT assay; format: functional, cell-based
Method in brief: (§1)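 Suspension cells at 5 × 10^5 cells/mL, exposed 24 h to varying compound concentrations; 0.1% v/v DMSO as negative control. MTT added to 1 mg/mL final for 60 min, cells pelleted, formazan extracted in DMSO for 25 min at rt, A570 read with 650 nm reference. Viability relative to DMSO set at 100%; IC50 from fitted curves.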

[3] = Cytotoxicity against human Jurkat 16 cells assessed as reduction in cell viability after 24 hrs by MTT assay; format: functional, cell-based; method in brief: as §1
NOMO-1 = experiment: Cytotoxicity against human NOMO1 cells assessed as reduction in cell viability after 24 hrs by MTT assay; format: functional, cell-based; conditions: NOMO-1, 24 h; method in brief: as §1
HL-60 = experiment: Cytotoxicity against human HL60 cells assessed as reduction in cell viability after 24 hrs by MTT assay; format: functional, cell-based; conditions: HL-60, 24 h; method in brief: as §1
Homo sapiens [4] = species on record: Homo sapiens; experiment: Induction of apoptosis in human Jurkat 16 cells assessed as activation of caspase 3 at 10 uM using Ac-DEVD-AMC as substrate measured up to 4 hrs by immuno blot analysis; format: functional, cell-based
Homo sapiens [5] = species on record: Homo sapiens; experiment: Induction of apoptosis in human Jurkat 16 cells assessed as maximum activation of caspase 3 at 10 uM using Ac-DEVD-AMC as substrate measured after 6 to 7 hrs by immuno blot analysis; format: functional, cell-based
Ramos [6] = experiment: Induction of apoptosis in human Ramos cells assessed as activation of caspase 3 at 10 uM using Ac-DEVD-AMC as substrate measured up to 4 hrs by immuno blot analysis; format: functional, cell-based
Ramos [7] = experiment: Induction of apoptosis in human Ramos cells assessed as maximum activation of caspase 3 at 10 uM using Ac-DEVD-AMC as substrate measured after 6 to 7 hrs by immuno blot analysis; format: functional, cell-based
Homo sapiens [8] = species on record: Homo sapiens; experiment: Induction of apoptosis in human Jurkat 16 cells assessed as activation of caspase 3 at 1 uM using Ac-DEVD-AMC as substrate measured up to 4 hrs by […]; format: functional, cell-based
Homo sapiens [9] = species on record: Homo sapiens; experiment: Induction of apoptosis in human Jurkat 16 cells assessed as maximum activation of caspase 3 at 1 uM using Ac-DEVD-AMC as substrate measured after 6 to 7 hrs by immuno blot analysis; format: functional, cell-based
Ramos [10] = experiment: Induction of apoptosis in human Ramos cells assessed as activation of caspase 3 at 1 uM using Ac-DEVD-AMC as substrate measured up to 4 hrs by immuno blot analysis; format: functional, cell-based
Ramos [11] = experiment: Induction of apoptosis in human Ramos cells assessed as maximum activation of caspase 3 at 1 uM using Ac-DEVD-AMC as substrate measured after 6 to 7 hrs by immuno blot analysis; format: functional, cell-based
Homo sapiens [12] = species on record: Homo sapiens; experiment: Induction of apoptosis in human Jurkat 16 cells assessed as increase in PARP cleavage at 10 uM measured up to 4 to 8 hrs by immuno blot analysis; format: functional, cell-based
Ramos [13] = experiment: Induction of apoptosis in human Ramos cells assessed as increase in PARP cleavage at 10 uM measured up to 4 to 8 hrs by immuno blot analysis; format: functional, cell-based
Method in brief: (§2)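 Ramos cells were exposed for 2–8 h with or without Q-VD-OPh 10 μM; staurosporine 2.5 μM served as positive control. Cells were lysed in Tris/Triton buffer with phosphatase and protease inhibitors. Then 25 μg protein was run on 10% SDS-PAGE and blotted to PVDF for PARP cleavage, with β-actin as loading control.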

Ramos [14] = experiment: Induction of apoptosis in human Ramos cells assessed as PARP cleavage at 10 uM cotreated with pan-caspase inhibitor QVD-OPh measured after 2 to 8 hrs by Western blot analysis; format: functional, cell-based; method in brief: as §2
MEF = experiment: Inhibition of autophagy in mouse MEF expressing mCitrine-hLC3B assessed as reduction in amino acid starvation-induced degradation of LC3 at 10 uM after 4 hrs by flow cytometry; format: functional, cell-based
Method in brief: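 MEFs stably expressing mCitrine-hLC3B were held 4 h in full medium or EBSS starvation medium with 10 μM compound; bafilomycin A1 10 nM was the inhibition control. Cells were trypsinized, washed and read by flow cytometry for median mCitrine fluorescence. Values normalized to DMSO-treated full-medium cells; mean ± SD of 3 independent analyses; Student's t test.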

Staphylococcus aureus [15] = experiment: Antimicrobial activity against Staphylococcus aureus after 16 to 20 hrs by broth micro dilution method; format: functional
Method in brief: (§3)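 Broth microdilution per CLSI in cation-adjusted Mueller-Hinton broth. Inoculum made by direct colony suspension, 5 × 10^5 CFU/mL final, added to serial 2-fold compound dilutions. Plates kept 16–20 h at 37 °C in ambient air. MIC is the lowest concentration with no visible growth. Strains are ATCC CLSI quality-control strains; A. baumannii 09987 is a Bonn clinical isolate.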

Enterococcus faecium = experiment: Antimicrobial activity against vancomycin-resistant Enterococcus faecium isolate BM 4147-1 after 16 to 20 hrs by broth micro dilution method; format: functional
Klebsiella pneumoniae = experiment: Antimicrobial activity against Klebsiella pneumoniae after 16 to 20 hrs by broth micro dilution method; format: functional, organism-based; method in brief: as §3
Klebsiella aerogenes = experiment: Antimicrobial activity against Enterobacter aerogenes after 16 to 20 hrs by broth micro dilution method; format: functional, organism-based; method in brief: as §3
Escherichia coli = experiment: Antimicrobial activity against Escherichia coli after 16 to 20 hrs by broth micro dilution method; format: functional, organism-based; method in brief: as §3
Pseudomonas aeruginosa = experiment: Antimicrobial activity against Pseudomonas aeruginosa after 16 to 20 hrs by broth micro dilution method; format: functional, organism-based; method in brief: as §3
Acinetobacter baumannii = experiment: Antimicrobial activity against Acinetobacter baumannii isolate 09987 after 16 to 20 hrs by broth micro dilution method; format: functional, organism-based; method in brief: as §3
Bacillus subtilis [16] = experiment: Induction of cell envelope stress in Bacillus subtilis isolate 1S34 assessed as increase in liaI promoter activity at 20 nmol after 14 to 18 hrs by beta-galactosidase reporter gene assay; format: functional, organism-based
Method in brief: (§4)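 Agar-based β-galactosidase promoter-reporter assay. B. subtilis 1S34 grown to stationary phase in LB with spectinomycin 50 μg/mL, then set at 3 × 10^7 CFU/mL in LB soft agar (0.7%) containing X-Gal 150 μg/mL. Test compounds spotted at 20 nmol; reference antibiotics given on paper discs (5–30 μg). Plates read for promoter induction after 14–18 h at 30 °C.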

Bacillus subtilis [17] = experiment: Induction of cell envelope stress in Bacillus subtilis isolate 1S34 assessed as increase in ypuA promoter activity at 20 nmol after 14 to 18 hrs by beta-galactosidase reporter gene assay; format: functional, organism-based; method in brief: as §4
Bacillus subtilis [18] = experiment: Induction of DNA damage in Bacillus subtilis isolate 1S34 assessed as increase in yorB promoter activity at 20 nmol after 14 to 18 hrs by beta-galactosidase reporter gene assay; format: functional, organism-based; method in brief: as §4
Bacillus subtilis [19] = experiment: Induction of RNA damage in Bacillus subtilis isolate 1S34 assessed as increase in helD promoter activity at 20 nmol after 14 to 18 hrs by beta-galactosidase reporter gene assay; format: functional, organism-based; method in brief: as §4
Bacillus subtilis [20] = experiment: Induction of translation arrest in Bacillus subtilis isolate 1S34 assessed as increase in bmrC promoter activity at 20 nmol after 14 to 18 hrs by beta-galactosidase reporter gene assay; format: functional, organism-based
Staphylococcus aureus [21] = experiment: Disruption of inner membrane potential in Staphylococcus aureus NCTC 8325 at 0.2 uM measured after 30 to 60 mins by DiOC2(3) dye based fluorescence assay; format: functional, organism-based
Method in brief: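 S. aureus NCTC 8325 grown to exponential phase in LB, resuspended in PBS at OD600 0.5, and loaded with 30 μM DiOC2(3) for 15 min before compound addition. Fluorescence read 30 and 60 min later: excitation 485 nm, emission 530 nm (green) and 630 nm (red). Controls were CCCP 5 μM and DMSO. Two runs on different days with independent cultures.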

CC[C@H](C)[C@@H]1NC(=O)[C@@H](NC(=O)[C@@H](C)C(C)C)CSSC[C@@H](C(=O)N/C=C/c2ccccc2)NC(=O)[C@H]([C@@H](C)CC)NC(=O)[C@H]([C@@H](C)CC)NC(=O)[C@H]([C@@H](C)CC)NC1=O (X1-CIIIIC-X2; disulfide 1-6)
5.34: pIC50 [3]
6.2 µM: MIC (Staphylococcus aureus [15])
5.00: pIC50 (NOMO-1)
inactive: Activity [1] | Activity (Homo sapiens [8]) | Activity (Homo sapiens [9]) | Activity (Ramos [10]) | Activity (Ramos [11]) | Activity (Ramos [14]) | inhibition (MEF) | Activity (Klebsiella pneumoniae) | Activity (Klebsiella aerogenes) | Activity (Escherichia coli) | Activity (Pseudomonas aeruginosa) | Activity (Acinetobacter baumannii) | Activity (Bacillus subtilis [18]) | Activity (Bacillus subtilis [19]) | Activity (Bacillus subtilis [20])
active: Activity (Homo sapiens [4]) | Activity (Homo sapiens [5]) | Activity (Ramos [6]) | Activity (Ramos [7]) | Activity (Homo sapiens [12]) | Activity (Ramos [13]) | Activity (Bacillus subtilis [16]) | Activity (Bacillus subtilis [17]) | Activity (Staphylococcus aureus [21])
4.55: pIC50 (HL-60)
5.59: pIC50 (A2780)
5.23: pIC50 (Ramos [2])
12 µM: MIC (Enterococcus faecium)
